Assay results reported in ChEMBL document CHEMBL3286372, “Design, synthesis and structure-activity relationship of novel semi-synthetic flavonoids as antiproliferative agents” (2014).

What was measured:
[1] = Growth inhibition of human OVCAR8 cells after 48 hrs by coulter counting analysis; format: functional; settings: OVCAR-8, 48 h
Method in brief: (§1)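 Five-dose NCI-60 follow-up, 0.01–100 µM, made from DMSO stock in buffered saline (final DMSO <1%), in duplicate wells. Cells in RPMI 1640 with 10% FBS at 6×10^4 cells/ml, 37 °C, 5% CO2, 48 h. Cells diluted tenfold in saline, Coulter-counted and corrected for dilution. GI50, TGI and LC50 taken from log concentration–percent growth curves.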

[2] = test system: SNB-19; assay: Growth inhibition of human SNB19 cells after 48 hrs by coulter counting analysis; format: functional; settings: SNB-19, 48 h; method in brief: as §1
[3] = test system: SK-MEL-28; assay: Growth inhibition of human SK-MEL-28 cells after 48 hrs by coulter counting analysis; format: functional; settings: SK-MEL-28, 48 h; method in brief: as §1
[4] = Growth inhibition of human NCI60 cells after 48 hrs by coulter counting analysis; format: functional; settings: NCI60, 48 h
Method in brief: (§2)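 Five-dose screen (0.01-100 µM, DMSO-solubilized, under 1% DMSO final), cells in RPMI 1640 + 10% FBS at 6×10^4 cells/ml, duplicate wells, 37 °C, 5% CO2, 48 h. Cells then diluted tenfold in saline and counted by Coulter counter with dilution correction. Controls held buffer/saline/DMSO at matching dilutions. GI50 derived from log concentration-percent growth inhibition curves.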

[5] = Growth inhibition of human OVCAR4 cells after 48 hrs by coulter counting analysis; format: functional; settings: OVCAR-4, 48 h; method in brief: as §1
[6] = test system: NCI-H226; assay: Growth inhibition of human NCI-H226 cells after 48 hrs by coulter counting analysis; format: functional; settings: NCI-H226, 48 h; method in brief: as §1
[7] = test system: K562; assay: Growth inhibition of human K562 cells after 48 hrs by coulter counting analysis; format: functional; settings: K562, 48 h
Method in brief: (§3)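 NCI five-dose screen at 0.01-100 µM, diluted from DMSO stocks in buffered saline (final DMSO <1%). Cells at 6×10^4 cells/ml in RPMI 1640 with 10% FBS, in duplicate wells, at 37 °C under 5% CO2 for 48 h. Cells diluted tenfold in saline and Coulter-counted. GI50, TGI and LC50 taken from log concentration-growth inhibition curves.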

[8] = test system: MCF7; assay: Growth inhibition of human MCF7 cells at 10 uM after 48 hrs by sulforhodamine B assay relative to control; format: functional; settings: MCF7, 48 h, read-out: GI
Method in brief: (§4)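 NCI-60 primary screen at a single dose of 10 µM with 48 h continuous exposure. Growth or viability read by sulforhodamine B protein staining and expressed as percent growth inhibition versus untreated cells.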

[9] = molecular target: Cyclin-dependent kinase 4/cyclin D1 (Homo sapiens) (UniProt P11802+P24385); assay: Inhibition of CDK4/Cyclin D1 (unknown origin) at 20 uM after 30 mins by scintillation counting analysis relative to control; format: protein-complex assay
Method in brief: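 Recombinant kinases, cloned, expressed and purified in-house. Radiometric ³³P-ATP assay with kinase at ~10-50 nM final and 1-5 µg peptide or protein substrate. Compound at 20 µM final, in duplicate. Reaction started by adding ATP, run 30 min at ambient temperature, then spotted on P81 phosphocellulose. Plates washed in 1% phosphoric acid and counted by scintillation. No-substrate blank subtracted. Result is mean % activity change versus DMSO control.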

[10] = test system: MDA-MB-231; assay: Growth inhibition of human MDA-MB-231 cells after 48 hrs by coulter counting analysis; format: functional; settings: MDA-MB-231, 48 h; method in brief: as §3
[11] = test system: NCI-H460; assay: Growth inhibition of human NCI-H460 cells after 48 hrs by coulter counting analysis; format: functional; settings: NCI-H460, 48 h; method in brief: as §1
[12] = test system: DU-145; assay: Growth inhibition of human DU145 cells at 10 uM after 48 hrs by sulforhodamine B assay relative to control; format: functional; settings: DU-145, 48 h, read-out: GI; method in brief: as §4
[13] = test system: T47D; assay: Growth inhibition of human T47D cells after 48 hrs by coulter counting analysis; format: functional; method in brief: as §1
[14] = test system: TK-10; assay: Growth inhibition of human TK10 cells after 48 hrs by coulter counting analysis; format: functional; settings: TK-10, 48 h
Method in brief: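 NCI five-dose screen, 0.01-100 µM, from DMSO stocks diluted in buffer saline (final DMSO <1%). Cells grown in RPMI 1640 + 10% FBS, seeded at 6×10^4 cells/ml, in duplicate wells. Exposure 48 h at 37 °C, 5% CO2. Cells diluted 10-fold in saline and counted by Coulter counter. GI50 derived from log concentration–percent growth inhibition curves. Controls carried matching PBS/saline/DMSO.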

[15] = Growth inhibition of human Hs 578T cells after 48 hrs by coulter counting analysis; format: functional; method in brief: as §3
[16] = test system: IGROV-1; assay: Growth inhibition of human IGROV1 cells after 48 hrs by coulter counting analysis; format: functional; settings: IGROV-1, 48 h; method in brief: as §3
[17] = test system: SK-MEL-5; assay: Growth inhibition of human SK-MEL-5 cells after 48 hrs by coulter counting analysis; format: functional; settings: SK-MEL-5, 48 h; method in brief: as §1
[18] = Growth inhibition of human UO31 cells at 10 uM after 48 hrs by sulforhodamine B assay relative to control; format: functional; settings: UO-31, 48 h, read-out: GI
Method in brief: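 NCI-60 primary single-dose screen at 10 µM with continuous 48 h exposure. Cell viability/growth read by sulforhodamine B protein staining. Reported as percent growth inhibition relative to untreated cells.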

[19] = test system: HOP-62; assay: Growth inhibition of human HOP62 cells after 48 hrs by coulter counting analysis; format: functional; settings: HOP-62, 48 h; method in brief: as §3
[20] = test system: MDA-MB-468; assay: Growth inhibition of human MDA-MB-468 cells after 48 hrs by coulter counting analysis; format: functional; settings: MDA-MB-468, 48 h; method in brief: as §1
[21] = Growth inhibition of human NCI-ADR-RES cells at 10 uM after 48 hrs by sulforhodamine B assay relative to control; format: functional; settings: read-out: GI
Method in brief: (§5)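 NCI-60 primary screen at a single 10 µM dose. Continuous 48 h exposure, with growth or viability estimated by sulforhodamine B protein staining. Reported as percent growth inhibition of treated cells relative to untreated growth.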

[22] = test system: MDA-MB-435; assay: Growth inhibition of human MDA-MB-435 cells after 48 hrs by coulter counting analysis; format: functional; settings: MDA-MB-435, 48 h; method in brief: as §3
[23] = Growth inhibition of human RXF393 cells after 48 hrs by coulter counting analysis; format: functional; settings: RXF 393, 48 h; method in brief: as §1
[24] = test system: CCRF-CEM; assay: Growth inhibition of human CCRF-CEM cells at 10 uM after 48 hrs by sulforhodamine B assay relative to control; format: functional; settings: read-out: GI; method in brief: as §4
[25] = test system: SNB-75; assay: Growth inhibition of human SNB75 cells after 48 hrs by coulter counting analysis; format: functional; settings: SNB-75, 48 h; method in brief: as §1
[26] = Growth inhibition of human HCC2998 cells after 48 hrs by coulter counting analysis; format: functional; settings: HCC 2998, 48 h; method in brief: as §3
[27] = test system: A549; assay: Growth inhibition of human A549/ATCC cells after 48 hrs by coulter counting analysis; format: functional; settings: A549, 48 h; method in brief: as §3
[28] = Growth inhibition of human OVCAR8 cells at 10 uM after 48 hrs by sulforhodamine B assay relative to control; format: functional; settings: OVCAR-8, 48 h, read-out: GI; method in brief: as §5
[29] = test system: HL-60(TB); assay: Growth inhibition of human HL-60(TB) cells after 48 hrs by coulter counting analysis; format: functional; settings: HL-60, 48 h; method in brief: as §2

Work on COc1c(C(=O)/C=C/c2ccccc2)c(O)cc2occc12 yielded a GI50 [1] of 3.63 µM, a GI50 [2] of 7.33 µM and a GI50 [3] of 7.03 µM. It also gave an LC50 [4] of 55 µM, a TGI [4] of 18.6 µM and a GI50 [5] of 5.4 µM. The GI50 [6] was 6.03 µM, the GI50 [7] was 4.43 µM and the inhibition of growth at 10 µM [8] was 76%. The inhibition [9] was 13%, the GI50 [10] was 4.38 µM and the GI50 [11] was 3.02 µM. It also gave an inhibition of growth at 10 µM [12] of 75%, a GI50 [13] of 11.1 µM and a GI50 [14] of 11.2 µM. The GI50 [15] was 2.76 µM, the GI50 [16] was 3.51 µM and the GI50 [17] was 3.87 µM. For the same compound, the inhibition of growth at 10 µM [18] was 60%, the GI50 [19] was 11.3 µM and the GI50 [20] was 6.77 µM. For the same compound, the inhibition of growth at 10 µM [21] was 68%, the GI50 [22] was 3.21 µM and the GI50 [23] was 3.56 µM. The inhibition of growth at 10 µM [24] was 65%, the GI50 [25] was 2.42 µM and the GI50 [26] was 3.76 µM. It also gave a GI50 [27] of 8.62 µM.
Compound COc1ccccc1/C=C/C(=O)c1c(O)cc2occc2c1OC has a GI50 [1] of 53.8 µM, a GI50 [2] of 30.8 µM and a GI50 [3] of over 100 µM. It also gave an LC50 [4] of 100 µM, a TGI [4] of 89.1 µM and a GI50 [5] of over 100 µM. The GI50 [6] was 25.1 µM, the inhibition of growth at 10 µM [8] was 60% and the inhibition [9] was 0%. For the same compound, the GI50 [10] was 33.1 µM, the GI50 [11] was over 100 µM and the inhibition of growth at 10 µM [12] was 78%. It also gave a GI50 [13] of 55.9 µM, a GI50 [14] of 21.9 µM and a GI50 [15] of 38.2 µM. For the same compound, the GI50 [16] was 26 µM, the GI50 [17] was over 100 µM and the GI50 [19] was 19.3 µM. For the same compound, the GI50 [20] was 10.3 µM, the GI50 [22] was 5.69 µM and the GI50 [23] was 14.9 µM. It also gave an inhibition of growth at 10 µM [24] of 63%, a GI50 [25] of 7.49 µM and a GI50 [26] of over 100 µM. The GI50 [27] was over 100 µM.
For COc1c2occc2c(OC)c2c(=O)c(CN3CCOCC3)c(/C=C/c3ccc(N(C)C)cc3)oc12, the GI50 [1] was 5.15 µM, the GI50 [2] was 1.98 µM and the GI50 [3] was 2.3 µM. It also gave an LC50 [4] of 60.2 µM, a TGI [4] of 5.24 µM and a GI50 [5] of 2.47 µM. The GI50 [6] was 2.06 µM, the GI50 [7] was 1.85 µM and the inhibition [9] was 12%. For the same compound, the GI50 [10] was 2.22 µM, the GI50 [11] was 2.02 µM and the LC50 (lethal concentration, 50% net cell kill) [11] was 8.48 µM. For the same compound, the inhibition of growth at 10 µM [12] was 93%, the GI50 [13] was 2.21 µM and the GI50 [14] was 2.46 µM. It also gave a GI50 [16] of 1.79 µM, a GI50 [17] of 1.09 µM and a CC50 ([17]; read-out: LC50 (the source's name)) of 4.99 µM. The inhibition of growth at 10 µM [18] was 63%, the GI50 [19] was 2.33 µM and the GI50 [20] was 1.76 µM. It also gave an inhibition of growth at 10 µM [21] of 87%, a GI50 [22] of 2.05 µM and an inhibition of growth at 10 µM [28] of 80%. The GI50 [29] was 1.55 µM, the LC50 [29] was 9.7 µM and the GI50 [23] was 1.81 µM. It also gave an inhibition of growth at 10 µM [24] of 95%, a GI50 [25] of 1.39 µM and an LC50 [25] of 5.75 µM. It also gave a GI50 [26] of 2.62 µM and a GI50 [27] of 2.83 µM.
For C=CCc1c2c(c(OC)c3ccoc13)C(=O)/C(=C/c1ccccc1OC)O2, the GI50 [1] was 3.87 µM, the GI50 [2] was 5.83 µM and the GI50 [3] was 5.21 µM. It also gave an LC50 [4] of 100 µM, a TGI [4] of 58.9 µM and a GI50 [5] of 3.34 µM. The GI50 [6] was 3.22 µM, the GI50 [7] was 3.51 µM and the inhibition of growth at 10 µM [8] was 67%. For the same compound, the inhibition [9] was 9%, the GI50 [10] was 4.59 µM and the GI50 [11] was 3.46 µM. The inhibition of growth at 10 µM [12] was 65%, the GI50 [13] was 4.34 µM and the GI50 [14] was 6.5 µM. The GI50 [15] was 5.29 µM, the GI50 [16] was 5.27 µM and the GI50 [17] was 3.91 µM. It also gave a GI50 [19] of 4.98 µM, a GI50 [20] of 2.46 µM and an inhibition of growth at 10 µM [21] of 65%. It also gave a GI50 [22] of 3.12 µM, an inhibition of growth at 10 µM [28] of 61% and a GI50 [23] of 2.47 µM. For the same compound, the inhibition of growth at 10 µM [24] was 63%, the GI50 [25] was 1.44 µM and the GI50 [26] was 2.85 µM. For the same compound, the GI50 [27] was 4.12 µM.
